Assay results: publication PMC4987129 (Leukemia, 2015)
Blank lines part the entries; values can stand above or below the compound they belong to.

Columns and labels:
[1] = test system: K562; assay: Anti-proliferation assay; type: cell-based
[2] = test system: NB4; assay: Anti-proliferation assay; type: cell-based, human; conditions: NB4, AML; 72 hours
[3] = test system: HeLa; assay: Anti-proliferation assay; type: cell-based
[4] = test system: RV-1; assay: Anti-proliferation assay; type: cell-based
Summary of the method: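 RV-1 cells grown in DMEM with 10% FBS and 1% penicillin-streptomycin, seeded at 2500–3000/well for 12 h, then exposed to test compound at various concentrations for 72 h. Viability read by CellTiter-Glo luminescence and normalized to DMSO controls. Values are the mean of three independent measurements, with standard error <20%, and GI50 was derived by curve fitting.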

[5] = test system: Hs 505.T; assay: Anti-proliferation assay; type: cell-based; conditions: CLL, 72 hours
[6] = test system: OCI-AML3; assay: Anti-proliferation assay; type: cell-based, human
[7] = test system: TMD8; assay: Anti-proliferation assay; type: cell-based
[8] = test system: MEC-2; assay: Anti-proliferation assay; type: cell-based; conditions: MEC-2, CLL; 72 hours
[9] = test system: HEL; assay: Anti-proliferation assay; type: cell-based
[10] = test system: Ramos; assay: Anti-proliferation assay; type: cell-based; conditions: B-lymphoma, 72 hours
[11] = test system: NOMO-1; assay: Anti-proliferation assay; type: cell-based, human
[12] = test system: SKM-1; assay: Anti-proliferation assay; type: cell-based, human; conditions: SKM-1, AML; 72 hours
[13] = test system: REC-1; assay: Anti-proliferation assay; type: cell-based; conditions: REC-1, MCL; 72 hours
[14] = test system: HCT-116; assay: Anti-proliferation assay; type: cell-based
[15] = test system: Ramos cells; assay: Signaling pathway effect examination; type: cell-based
Summary of the method: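 Ramos cells in RPMI with 10% FBS were treated with serially diluted test compound for 4 h. Cells were then harvested and lysed, and phosphorylation in the lysates was assessed by western blotting.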

[16] = test system: NALM6; assay: Anti-proliferation assay; type: cell-based, human; conditions: NALM6, ALL; 72 hours
[17] = test system: DU-145; assay: Anti-proliferation assay; type: cell-based
[18] = test system: U2932; assay: Anti-proliferation assay; type: cell-based
[19] = test system: MEC-1; assay: Anti-proliferation assay; type: cell-based; conditions: MEC-1, CLL; 72 hours
[20] = test system: U937; assay: Anti-proliferation assay; type: cell-based; conditions: U937, AML; 72 hours
[21] = biological target: MNK1 (Homo sapiens, UniProt Q9BUB5); conditions: cited from earlier work
[22] = test system: mTOR; conditions: read-out: IC50, mTOR; biochemical; cited from earlier work
[23] = biological target: BTK (Homo sapiens, UniProt Q06187); conditions: cited from earlier work
[24] = test system: cancer cell lines; assay: Anti-proliferation, comparison of BMX-IN-1 with QL-X-138; type: cell-based; conditions: Supplemental Table 3

Sequence of MNK1 (Q9BUB5 1-424 isoform Q9BUB5-2): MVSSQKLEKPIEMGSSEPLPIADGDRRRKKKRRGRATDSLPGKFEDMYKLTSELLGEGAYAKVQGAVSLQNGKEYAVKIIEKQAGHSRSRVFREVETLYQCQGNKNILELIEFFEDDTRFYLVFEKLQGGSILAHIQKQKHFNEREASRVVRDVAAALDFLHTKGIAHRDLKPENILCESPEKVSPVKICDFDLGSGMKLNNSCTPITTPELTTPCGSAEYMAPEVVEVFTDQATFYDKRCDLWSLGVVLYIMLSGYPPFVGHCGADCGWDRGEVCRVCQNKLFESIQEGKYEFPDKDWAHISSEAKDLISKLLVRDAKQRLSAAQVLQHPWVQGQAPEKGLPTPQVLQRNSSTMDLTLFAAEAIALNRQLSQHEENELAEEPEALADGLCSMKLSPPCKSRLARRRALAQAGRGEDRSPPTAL
Sequence of BTK (Q06187 whole entry): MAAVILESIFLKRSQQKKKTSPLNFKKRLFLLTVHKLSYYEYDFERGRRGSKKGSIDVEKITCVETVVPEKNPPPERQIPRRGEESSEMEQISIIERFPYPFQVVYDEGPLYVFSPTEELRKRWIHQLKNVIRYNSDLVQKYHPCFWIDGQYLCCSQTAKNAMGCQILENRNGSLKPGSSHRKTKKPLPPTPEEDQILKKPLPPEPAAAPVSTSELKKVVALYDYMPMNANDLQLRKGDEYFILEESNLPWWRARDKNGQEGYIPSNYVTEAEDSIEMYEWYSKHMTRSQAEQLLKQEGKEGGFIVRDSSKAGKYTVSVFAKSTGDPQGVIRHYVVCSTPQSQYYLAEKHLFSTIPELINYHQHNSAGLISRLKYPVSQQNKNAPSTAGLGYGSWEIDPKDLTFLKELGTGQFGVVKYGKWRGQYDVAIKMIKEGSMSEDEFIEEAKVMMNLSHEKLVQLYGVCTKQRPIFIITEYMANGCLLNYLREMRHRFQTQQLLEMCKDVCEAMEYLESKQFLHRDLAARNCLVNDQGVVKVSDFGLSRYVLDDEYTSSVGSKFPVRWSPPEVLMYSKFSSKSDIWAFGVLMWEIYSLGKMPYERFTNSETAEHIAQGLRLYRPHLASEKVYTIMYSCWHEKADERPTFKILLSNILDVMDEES

GI50 ([1]; K562, CML, 72 hours): > 10 µM
GI50 ([3]; Cervical, 72 hours): > 10 µM
GI50 ([6]; OCI-AML3, AML, 72 hours): > 10 µM
GI50 [10]: > 10 µM
GI50 [12]: > 10 µM
GI50 ([14]; HCT-116, Colon, 72 hours): > 10 µM
GI50 ([17]; DU-145, Prostate, 72 hours): > 10 µM
GI50 [20]: 3.9 µM
SMILES: CC(=O)C1=C(O)C=C2Oc3c(C(N)=O)c(O)cc(O)c3[C@]2(C)C1=O [Cercosporamide]
GI50 [2]: > 10 µM
GI50 ([4]; RV-1, Prostate, 72 hours): > 10 µM
GI50 [5]: > 10 µM
GI50 ([7]; TMD8, DLBCL, 72 hours): > 10 µM
GI50 [8]: > 10 µM
GI50 ([9]; AML, 72 hours): > 10 µM
GI50 ([11]; NOMO-1, AML, 72 hours): > 10 µM
GI50 [13]: > 10 µM
effect on MNK phosphorylation ([15]; 4 hours): did not affect
effect on phosphorylation of eIF4E S209 ([15]; at a concentration of 1 μM): suppressed
GI50 [16]: > 10 µM
GI50 ([18]; U2932, DLBCL, 72 hours): > 10 µM
GI50 [19]: > 10 µM

GI50 ([1]; Homo sapiens, K562, 72 h): > 10 µM
GI50 ([3]; Homo sapiens, 72 h): > 10 µM
GI50 ([6]; Homo sapiens, OCI-AML-3, 72 h): > 10 µM
GI50 ([14]; Homo sapiens, HCT-116, 72 h): > 10 µM
GI50 ([17]; Homo sapiens, DU-145, 72 h): > 10 µM
SMILES: C=CC(=O)N1CCC[C@@H](n2nc(-c3ccc(Oc4ccccc4)cc3)c3c(N)ncnc32)C1 [PCI-32765]
GI50 ([4]; RV-1, 72 h): > 10 µM
GI50 ([7]; Homo sapiens, TMD8, 72 h): 0.002 µM
GI50 ([9]; Homo sapiens, 72 h): 4 µM
GI50 ([11]; Homo sapiens, NOMO-1, 72 h): > 10 µM
effect on MNK phosphorylation ([15]; 4 hours): did not affect
effect on phosphorylation of PLCγ2 Y1217 ([15]; 4 hours): strongly blocked
GI50 ([18]; Homo sapiens, U2932, 72 h): > 10 µM

SMILES: Nc1ccc(-c2ccc3ncc4ccc(=O)n(-c5cccc(C(F)(F)F)c5)c4c3c2)cn1 [Torin2, 9-(6-aminopyridin-3-yl)-1-(3-(trifluoromethyl)phenyl)benzo[h][1,6]naphthyridin-2(1H)-one]
activity against MNK1 [21]: no apparent activity
IC50 [22]: 0.00025 µM
activity against BTK [23]: no apparent activity

SMILES: C=CC(=O)Nc1cc(-n2c(=O)ccc3cnc4ccc(-c5ccc(NS(C)(=O)=O)cc5)cc4c32)ccc1C [BMX-IN-1]
anti-proliferation activity in comparison to QL-X-138 [24]: weaker anti-proliferation activity
